Eight compounds from ChEMBL document CHEMBL1123282, “Antiinflammatory activity of substituted 6-hydroxypyrimido[2,1-f]purine-2,4,8(1H,3H,9H)-triones. Atypical nonsteroidal antiinflammatory agents” (J Med Chem, 1986) can be followed below.

The target of experiment [1] is Cyclooxygenase (Rattus norvegicus) (UniProt P35355+Q63921). Kind of experiment: In vitro inhibitory activity against Prostaglandin G/H synthase in rat neutrophils at a dose of 50 uM.
In experiment [2] the test system is Rattus norvegicus. Kind of experiment: In vivo antiinflammatory activity against rats by RPAR(reverse passive Arthus reaction) synovitis method. In kind it is functional. On the set-up: concentration or dose not given beside the values. An outline of the steps: (§1)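 Lewis rats, oral drug or placebo 1 h before iv BSA (2.28 mg in saline), then intraarticular rabbit anti-BSA (0.54 mg) into one knee and saline into the other, under light anesthesia. Second oral dose at 3 h; the total of both doses is the calculated dose. About 17 h after induction, subpatellar tissue with synovium is excised and weighed. Response is antibody-minus-saline knee weight, tested by analysis of variance.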

In experiment [3] the target is T1, Polyunsaturated fatty acid 5-lipoxygenase (Rattus norvegicus) (UniProt P12527).
T1 sequence (whole entry): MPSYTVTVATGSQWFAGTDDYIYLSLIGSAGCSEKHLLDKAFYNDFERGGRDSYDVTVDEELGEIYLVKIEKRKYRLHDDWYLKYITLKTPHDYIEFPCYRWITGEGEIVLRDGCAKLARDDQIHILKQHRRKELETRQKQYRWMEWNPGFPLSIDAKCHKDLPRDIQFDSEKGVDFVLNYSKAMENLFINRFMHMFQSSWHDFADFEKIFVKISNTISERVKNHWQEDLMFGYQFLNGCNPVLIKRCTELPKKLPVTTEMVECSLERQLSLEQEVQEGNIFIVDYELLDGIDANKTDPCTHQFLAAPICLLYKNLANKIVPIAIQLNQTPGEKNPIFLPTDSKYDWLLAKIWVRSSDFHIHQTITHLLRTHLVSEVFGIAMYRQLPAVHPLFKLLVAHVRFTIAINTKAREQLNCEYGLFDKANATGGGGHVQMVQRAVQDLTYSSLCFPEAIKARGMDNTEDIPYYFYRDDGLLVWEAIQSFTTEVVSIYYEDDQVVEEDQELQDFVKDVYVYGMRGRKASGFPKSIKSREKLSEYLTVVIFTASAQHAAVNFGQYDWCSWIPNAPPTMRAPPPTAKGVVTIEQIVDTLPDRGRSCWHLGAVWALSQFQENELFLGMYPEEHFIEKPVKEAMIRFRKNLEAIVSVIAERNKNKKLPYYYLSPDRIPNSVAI
As to the kind of experiment: In vitro inhibitory activity against Lipoxygenase in rat neutrophils at a dose of 50 uM. An outline of the steps: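 Neutrophils come from the 4 h pleural exudate of male Wistar-Lewis rats given iv BSA plus intrapleural rabbit anti-BSA IgG. Cells are washed, red cells lysed with NH4Cl, and resuspended at about 5×10^6 cells/0.1 mL in Tris pH 7.4 with NaCl and 1 mM CaCl2. Cells are preincubated with compound 4 min at room temperature.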

Experiment [4] concerns Rattus norvegicus. Kind of experiment: Compound was tested in vivo for antiinflammatory activity against chronic adjuvant arthritic rat by prophylactic inhibition 1 degree paw after peroral administration of 25 mg/kg of dose. Conditions: route oral. It is filed as functional.
The test system of experiment [5] is Rattus norvegicus. Kind of experiment: Compound was tested in vivo for antiinflammatory activity against chronic adjuvant arthritic rat by prophylactic inhibition 2 degree paw after peroral administration of 25 mg/kg of dose. It is filed as functional. As to conditions: route oral.
For experiment [6], the system named is Rattus norvegicus. As to the kind of experiment: compound was tested in vivo for antiinflammatory activity against rats by RPAR(reverse passive Arthus reaction) synovitis method.
In experiment [7] the test system is Rattus norvegicus. Kind of experiment: Compound was tested in vivo for antiinflammatory activity against chronic adjuvant arthritic rat by therapeutic inhibition 2 degree paw after peroral administration of 5 mg/kg of dose. Conditions: po, read-out: Inhibition.
The test system of experiment [8] is Rattus norvegicus. As to the kind of experiment: Compound was tested in vivo for antiinflammatory activity against chronic adjuvant arthritic rat by therapeutic inhibition 2 degree paw after peroral administration of 0.3 mg/kg of dose. Conditions: po, read-out: Inhibition.
Experiment [9] relates to Rattus norvegicus. Kind of experiment: Compound was tested in vivo for antiinflammatory activity against chronic adjuvant arthritic rat by prophylactic inhibition 2 degree paw after peroral administration of 1 mg/kg of dose. Conditions: po, read-out: Inhibition.
For experiment [10], the system named is Rattus norvegicus. As to the kind of experiment: Compound was tested in vivo for antiinflammatory activity against chronic adjuvant arthritic rat by therapeutic inhibition 2 degree paw after peroral administration of 3 mg/kg of dose. As to conditions: po, read-out: Inhibition.
Experiment [11] is filed under the species Rattus norvegicus. As to the kind of experiment: animal or person. Conditions: po, read-out: Inhibition.
Experiment [12] relates to Rattus norvegicus. Kind of experiment: Compound was tested in vivo for antiinflammatory activity against chronic adjuvant arthritic rat by therapeutic inhibition 2 degree paw after peroral administration of 1 mg/kg of dose. It is filed as functional. As to conditions: route oral.
The subject of experiment [13] is Rattus norvegicus. As to the kind of experiment: Compound was tested in vivo for antiinflammatory activity against rats by RPAR(reverse passive Arthus reaction) synovitis method ata dose of 50 mg/kg, po. In kind it is functional. Summed up: as §1
For experiment [14], the species on record is Rattus norvegicus. Kind of experiment: compound was tested for antiinflammatory activity by immune response to collagen II antigen in rats, antibody titer was determined by passive hemagglutinination. It is filed as functional, organism-based. An outline of the steps: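 Rats immunized with bovine type II collagen in incomplete Freund's adjuvant, with drug given alongside. Antibody titer to collagen II measured by passive hemagglutination; p ≤ 0.05 by Student's t-test.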

The species named for experiment [15] is Rattus norvegicus. Kind of experiment: Delayed Type hypersensitivity (DTH) is measured by increase in ear thickness 24 hours after antigen injection into pinna. In kind it is functional.
For experiment [16], the species on record is Rattus norvegicus. As to the kind of experiment: compound was tested for antiinflammatory activity against collagen II arthritis in rats,. In kind it is functional. Summed up: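 Arthritis induced in rats by injection of bovine articular cartilage type II collagen (dissolved in 0.01 M AcOH, dialysed against saline) mixed 1:1 with incomplete Freund's adjuvant. Paw inflammation checked weekly for 7 weeks. Inhibition = [Δpaw vol(collagen) − Δpaw vol(collagen + drug)]/[Δpaw vol(collagen) − Δpaw vol(ICFA control)] × 100. Bone damage scored by lateral-projection radiography; p ≤ 0.05 by Student's t-test.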

Experiment [17] is filed under the species Rattus norvegicus. As to the kind of experiment: Compound was tested for intestinal Ulcerogenic effect in rats, activity expressed as ulcer incidence. In kind it is functional. Summed up:
(§2)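 Normal fed rats were gavaged once daily for three consecutive days at 10–300 mg/kg and killed 24 h after the last dose. Intestines were examined for ulcers, recording incidence per group of 8 and a lesion score (±SE).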

For experiment [18], the species on record is Rattus norvegicus. As to the kind of experiment: Compound was tested for gastric Ulcerogenic effect in rats, activity expressed as lesion length.
The species named for experiment [19] is Rattus norvegicus. As to the kind of experiment: Compound was tested for intestinal Ulcerogenic effect in rats, activity expressed as lesion score. It is filed as functional. Summed up:
as §2

In experiment [20] the test system is Rattus norvegicus. Kind of experiment: Compound was tested for intestinal ulcerogenic effect in rats at a dose of 10 mg/kg. It is filed as functional. Summed up: as §2
Experiment [21] deals with Rattus norvegicus. As to the kind of experiment: Compound was tested in vivo for antiinflammatory activity against chronic adjuvant arthritic rat by prophylactic inhibition 2 degree paw after peroral administration of 10 mg/kg of dose. It is filed as functional. As to conditions: route oral. Summed up:
(§3)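 Prophylactic adjuvant arthritis: heat-killed Mycobacterium tuberculosis powder in paraffin oil (6 mg/mL), 0.1 mL injected into the left hind paw. Drug given orally 1 h before adjuvant, then for 21 consecutive days; controls received methyl cellulose. Left (1°) and right (2°) hind paw volumes were measured by plethysmograph.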

The subject of experiment [22] is Rattus norvegicus. Kind of experiment: Compound was tested in vivo for antiinflammatory activity against chronic adjuvant arthritic rat by prophylactic inhibition 1 degree paw after peroral administration of 10 mg/kg of dose. It is filed as functional. Conditions: route oral. Summed up: as §3

Values joined by “and” are separate entries in the source; they are usually repeats but may differ in a detail not shown here. Equal entries are not always repeated.

In the case of `C#CCc1c(O)n(Cc2ccc(F)cc2)c2nc3c(c(=O)n(C)c(=O)n3C)n2c1=O`, the inhibition in experiment [1] is 3%; in [3], 8% and 5%. The Inhibition in experiment [2] was 24%. Besides, the results for the inhibition in vivo at 25 mg/kg in experiment [4] and in experiment [5] were 10% and 19%, respectively.

`COc1ccc2cc([C@H](C)C(=O)O)ccc2c1` [NAPROXEN] displayed an ED50 in experiment [6] of 24.4 mg/kg. Further, in experiment [7], the inhibition in vivo at 5 mg/kg was 44%. The inhibition in vivo at 0.3 mg/kg in experiment [8] is 27%. For the same compound, the inhibition in vivo at 1 mg/kg in experiment [9] turned out to be 14%; in [12] it was 50%. Further, the inhibition in vivo at 3 mg/kg in [10] was 70%. For the same compound, the inhibition in vivo at 25 mg/kg in experiment [11] worked out at 58%.

Turning to `CC(C)=CCc1c(O)n(Cc2ccc([S+](C)[O-])cc2)c2nc3c(c(=O)n(C)c(=O)n3C)n2c1=O` (stereo not drawn), the inhibition in vivo at 25 mg/kg in [4] came out at 13%; in experiment [5], 47%.

Take `Cc1c(O)n(Cc2cccc(F)c2)c2nc3c(c(=O)n(C)c(=O)n3C)n2c1=O`: the inhibition in vivo at 50 mg/kg in experiment [13] was determined as 0%.

As to `CCCc1c(O)n(C(C)c2ccccc2)c2nc3c(c(=O)n(C)c(=O)n3C)n2c1=O` (stereo not drawn), in [13], the inhibition in vivo at 50 mg/kg was 0%.

In turn, AURANOFIN came in with an Antibody titer in experiment [14] of 12.9 log-2. In experiment [15], this compound yielded a DTH of 0.0445 mM. Further, the Positive in experiment [16] is 43.7% and 43.8%.

On to `COc1ccc2c(c1)c(CC(=O)O)c(C)n2C(=O)c1ccc(Cl)cc1` [INDOMETHACIN], for which the Ulcer incidence in experiment [17] and in experiment [20] was 8 number/group each time. Also, the Length in experiment [18] worked out at 5 mm rat-1. Besides, in experiment [19], the Lesion length amounted to 4.2 mm rat-1.

As to `C=CCc1c(O)n(Cc2ccccc2)c2nc3c(c(=O)n(C)c(=O)n3C)n2c1=O`, the inhibition in vivo at 10 mg/kg in experiment [21] and in [22] was 16% each time. Besides, the inhibition is 16% in [1]; 16% and 20% in [3]. Also, in [2], the Inhibition is recorded as 29%.

Broadly, the inhibition is the percentage by which the read-out fell short of the control. The Inhibition is the percentage by which the read-out fell short of the control. As a reminder, the ED50 is the dose at which the effect has come halfway, by size or by number of responders.
